# Results from ChEMBL document CHEMBL4406821, “Novel dual inhibitors targeting CDK4 and VEGFR2 synergistically suppressed cancer progression and angiogenesis” (Eur J Med Chem, 2019).
# Activity calls are given as the source filed them. No cut-off for these calls is given here.
# Legend:
# MDA-MB-231 = assay: Induction of apoptosis in human MDA-MB-231 cells at 40 nM incubated for 48 hrs by annexin V FITC and propidium iodide staining based flow cytometry; type: functional, cell-based
# Procedure, shortened: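 Annexin V-FITC/PI double staining with flow-cytometric readout. MDA-MB-231, T-47D, SiHa and HeLa cells were treated with graded concentrations for 48 h. MDA-MB-231 and T-47D were grown in DMEM and SiHa in 1640 medium, each with 10% FBS and 1% penicillin/streptomycin at 37°C under 5% CO2. Early- and late-stage apoptotic fractions were scored.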
# SiHa = assay: Antiangiogenic activity against human SiHa cells xenografted in NOD/SCID BALB/c mouse assessed as reduction in CD31 expression at 40 mg/kg, po measured after 21 days by hematoxylin and eosin staining based immunohistochemistry; type: functional, organism-based
# Procedure, shortened: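 Female NOD/SCID Balb/c mice, 6–8 weeks old, received 2×10^6 SiHa cells subcutaneously in the right flank. Once tumors reached 100 mm³, mice were randomized, 5 per group, and gavaged once daily for 21 days. Formalin-fixed, paraffin-embedded tumor sections were stained with Ki67 or CD31 antibody (1:100, 4 °C overnight), then biotin secondary and ABC-peroxidase/DAB, with hematoxylin counterstain.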
# [1] = biological target: Vascular endothelial growth factor receptor 2 (Homo sapiens, UniProt P35968); assay: Inhibition of VEGFR2 in HUVEC cells assessed as reduction in VEGFR2 phosphorylation at 20 to 40 nM incubated for 48 hrs by Western blot analysis; type: cell-based
# Procedure, shortened: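 HUVECs were maintained in 1640 medium with 10% FBS. They were treated with graded concentrations for 48 h, PBS-washed and lysed in RIPA buffer. Immunoblots were probed for total and phospho VEGFR2, STAT3, Akt, Erk1 and Src, each at 1:1000. β-actin served as loading control.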
# [2] = Toxicity in NOD/SCID BALB/c mouse xenografted with human SiHa cells assessed as toxic effects in lungs at 40 mg/kg, po administered for 48 hrs by hematoxylin and eosin staining method; type: organism-based; settings: in vivo
# [3] = Cmax in Sprague-Dawley rat at 10 mg/kg, po by HPLC-MS analysis; type: ADME, organism-based; design: dose 10 mg/kg, route oral; settings: in vivo
# Procedure, shortened: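 Rats fitted with jugular vein catheters for serial blood sampling. Compound dissolved in saline with 5% (v/v) DMSO and given as a single 10 mg/kg dose iv or po after an overnight fast, n = 5 per group. Plasma isolated at once and measured by HPLC with tandem MS detection. Parameters derived by noncompartmental fitting.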
# [4] = biological target: Activin receptor type-1B (Homo sapiens) (UniProt P36896); assay: Inhibition of recombinant human ALK4 (150 to end residues) at 1 uM using as casein substrate incubated for 40 mins in presence of [gamma-33P]-ATP by scintillation counting method relative to control
# Procedure, shortened: (§1)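 Kinase panel profiling at 1 μM performed by Eurofins KinaseProfiler; percent inhibition reported as mean of two independent experiments.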
# [5] = biological target: Serine/threonine-protein kinase BRSK1 (Homo sapiens) (UniProt Q8TDC3); assay: Inhibition of recombinant human BRSK1 (2 to end residues) at 1 uM using KKKVSRSGLYRSP as substrate incubated for 40 mins in presence of [gamma-33P]-ATP by scintillation counting method relative to control; procedure, shortened: as §1
# [6] = tested on: Serine/threonine-protein kinase Chk2 (Homo sapiens), O96017 [I157T]; assay: Inhibition of recombinant human CHK2 I157T mutant (5 to end residues) at 1 uM using KKKVSRSGLYRSP as substrate incubated for 40 mins in presence of [gamma-33P]-ATP by scintillation counting method relative to control; procedure, shortened: as §1
# [7] = biological target: Ephrin type-B receptor 2 (Homo sapiens) (UniProt P29323); assay: Inhibition of recombinant human EPhB2 (560 to end residues) at 1 uM using poly(Glu, Tyr) 4:1 as substrate incubated for 40 mins in presence of [gamma-33P]-ATP by scintillation counting method relative to control
# Sequence of Ephrin type-B receptor 2 (Homo sapiens) (P29323 whole entry, the tested form may be a part): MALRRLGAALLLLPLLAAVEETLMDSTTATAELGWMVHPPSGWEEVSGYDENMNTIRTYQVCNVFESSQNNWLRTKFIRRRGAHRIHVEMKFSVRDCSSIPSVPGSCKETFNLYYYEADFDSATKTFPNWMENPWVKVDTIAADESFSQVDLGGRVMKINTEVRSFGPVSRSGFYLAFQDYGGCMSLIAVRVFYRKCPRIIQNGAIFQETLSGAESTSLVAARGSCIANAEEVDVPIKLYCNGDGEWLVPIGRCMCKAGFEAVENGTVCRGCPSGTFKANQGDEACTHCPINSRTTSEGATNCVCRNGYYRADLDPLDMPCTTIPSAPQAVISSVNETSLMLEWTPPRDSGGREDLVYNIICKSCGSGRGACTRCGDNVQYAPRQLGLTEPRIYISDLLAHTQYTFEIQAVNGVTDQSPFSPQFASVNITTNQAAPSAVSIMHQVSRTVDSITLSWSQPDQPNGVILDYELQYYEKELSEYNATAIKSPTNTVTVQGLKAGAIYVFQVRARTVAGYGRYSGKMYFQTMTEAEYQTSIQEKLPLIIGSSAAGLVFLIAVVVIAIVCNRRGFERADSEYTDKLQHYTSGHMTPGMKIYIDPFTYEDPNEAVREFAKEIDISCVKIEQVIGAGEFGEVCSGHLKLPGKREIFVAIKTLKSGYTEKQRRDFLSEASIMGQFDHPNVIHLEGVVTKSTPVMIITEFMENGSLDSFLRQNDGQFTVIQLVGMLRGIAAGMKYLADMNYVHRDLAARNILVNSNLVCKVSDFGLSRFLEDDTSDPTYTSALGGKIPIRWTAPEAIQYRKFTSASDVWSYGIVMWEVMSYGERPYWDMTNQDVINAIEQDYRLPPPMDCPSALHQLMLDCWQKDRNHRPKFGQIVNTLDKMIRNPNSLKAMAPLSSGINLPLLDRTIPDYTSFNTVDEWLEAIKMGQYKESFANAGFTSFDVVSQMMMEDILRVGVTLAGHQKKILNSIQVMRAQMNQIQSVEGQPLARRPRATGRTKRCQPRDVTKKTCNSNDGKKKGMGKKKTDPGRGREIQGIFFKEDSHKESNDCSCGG
# [8] = biological target: Insulin receptor (Homo sapiens) (UniProt P06213); assay: Inhibition of recombinant human IR (1005 to 1310 residues) at 1 uM using KKKSPGEYVNIEFG as substrate incubated for 40 mins in presence of [gamma-33P]-ATP by scintillation counting method relative to control
# Sequence of Insulin receptor (Homo sapiens) (P06213 28-758 limits assumed): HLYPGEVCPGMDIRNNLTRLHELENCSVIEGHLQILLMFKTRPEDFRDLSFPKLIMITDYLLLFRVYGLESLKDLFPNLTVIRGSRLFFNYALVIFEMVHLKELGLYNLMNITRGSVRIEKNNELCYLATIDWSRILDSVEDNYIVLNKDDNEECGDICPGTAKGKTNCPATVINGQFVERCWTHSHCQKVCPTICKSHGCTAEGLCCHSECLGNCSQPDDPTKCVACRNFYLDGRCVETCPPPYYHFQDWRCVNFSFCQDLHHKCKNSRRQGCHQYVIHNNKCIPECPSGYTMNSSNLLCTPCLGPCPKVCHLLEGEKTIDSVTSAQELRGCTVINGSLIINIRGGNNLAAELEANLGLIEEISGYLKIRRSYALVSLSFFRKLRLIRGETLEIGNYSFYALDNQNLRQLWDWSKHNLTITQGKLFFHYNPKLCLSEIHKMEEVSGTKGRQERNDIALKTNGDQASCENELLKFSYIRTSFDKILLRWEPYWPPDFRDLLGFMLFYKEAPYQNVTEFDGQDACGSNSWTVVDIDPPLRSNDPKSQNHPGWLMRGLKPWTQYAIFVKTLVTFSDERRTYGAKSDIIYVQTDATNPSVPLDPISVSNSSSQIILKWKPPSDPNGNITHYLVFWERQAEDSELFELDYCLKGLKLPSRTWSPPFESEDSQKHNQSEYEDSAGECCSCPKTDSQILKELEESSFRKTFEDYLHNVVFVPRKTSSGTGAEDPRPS
# Sequence of Insulin receptor (Homo sapiens) (P06213 763-1382 limits assumed): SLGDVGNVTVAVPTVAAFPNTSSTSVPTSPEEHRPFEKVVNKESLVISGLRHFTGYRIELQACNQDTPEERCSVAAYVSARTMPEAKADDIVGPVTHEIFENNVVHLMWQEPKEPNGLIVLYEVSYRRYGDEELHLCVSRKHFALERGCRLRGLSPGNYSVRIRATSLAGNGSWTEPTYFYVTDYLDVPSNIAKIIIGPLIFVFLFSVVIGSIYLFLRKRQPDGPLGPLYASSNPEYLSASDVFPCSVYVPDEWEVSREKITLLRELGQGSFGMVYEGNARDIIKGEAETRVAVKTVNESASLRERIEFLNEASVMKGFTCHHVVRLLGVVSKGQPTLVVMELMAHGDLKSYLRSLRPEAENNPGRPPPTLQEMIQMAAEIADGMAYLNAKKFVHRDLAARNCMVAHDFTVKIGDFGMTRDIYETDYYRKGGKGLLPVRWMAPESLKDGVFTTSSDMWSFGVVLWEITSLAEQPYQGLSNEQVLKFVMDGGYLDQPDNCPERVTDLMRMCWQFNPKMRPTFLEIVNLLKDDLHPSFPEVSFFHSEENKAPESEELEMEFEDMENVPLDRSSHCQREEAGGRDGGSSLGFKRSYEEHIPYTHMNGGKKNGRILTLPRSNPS
# [9] = tested on: Hepatocyte growth factor receptor (Homo sapiens), P08581 [D1246H]; assay: Inhibition of recombinant human Met D1246H mutant (974 to end residues) at 1 uM using KKKGQEEEYVFIE as substrate incubated for 40 mins in presence of [gamma-33P]-ATP by scintillation counting method relative to control
# Sequence of Hepatocyte growth factor receptor (Homo sapiens), P08581 [D1246H] (P08581 with tags, fused parts or gaps D1246H): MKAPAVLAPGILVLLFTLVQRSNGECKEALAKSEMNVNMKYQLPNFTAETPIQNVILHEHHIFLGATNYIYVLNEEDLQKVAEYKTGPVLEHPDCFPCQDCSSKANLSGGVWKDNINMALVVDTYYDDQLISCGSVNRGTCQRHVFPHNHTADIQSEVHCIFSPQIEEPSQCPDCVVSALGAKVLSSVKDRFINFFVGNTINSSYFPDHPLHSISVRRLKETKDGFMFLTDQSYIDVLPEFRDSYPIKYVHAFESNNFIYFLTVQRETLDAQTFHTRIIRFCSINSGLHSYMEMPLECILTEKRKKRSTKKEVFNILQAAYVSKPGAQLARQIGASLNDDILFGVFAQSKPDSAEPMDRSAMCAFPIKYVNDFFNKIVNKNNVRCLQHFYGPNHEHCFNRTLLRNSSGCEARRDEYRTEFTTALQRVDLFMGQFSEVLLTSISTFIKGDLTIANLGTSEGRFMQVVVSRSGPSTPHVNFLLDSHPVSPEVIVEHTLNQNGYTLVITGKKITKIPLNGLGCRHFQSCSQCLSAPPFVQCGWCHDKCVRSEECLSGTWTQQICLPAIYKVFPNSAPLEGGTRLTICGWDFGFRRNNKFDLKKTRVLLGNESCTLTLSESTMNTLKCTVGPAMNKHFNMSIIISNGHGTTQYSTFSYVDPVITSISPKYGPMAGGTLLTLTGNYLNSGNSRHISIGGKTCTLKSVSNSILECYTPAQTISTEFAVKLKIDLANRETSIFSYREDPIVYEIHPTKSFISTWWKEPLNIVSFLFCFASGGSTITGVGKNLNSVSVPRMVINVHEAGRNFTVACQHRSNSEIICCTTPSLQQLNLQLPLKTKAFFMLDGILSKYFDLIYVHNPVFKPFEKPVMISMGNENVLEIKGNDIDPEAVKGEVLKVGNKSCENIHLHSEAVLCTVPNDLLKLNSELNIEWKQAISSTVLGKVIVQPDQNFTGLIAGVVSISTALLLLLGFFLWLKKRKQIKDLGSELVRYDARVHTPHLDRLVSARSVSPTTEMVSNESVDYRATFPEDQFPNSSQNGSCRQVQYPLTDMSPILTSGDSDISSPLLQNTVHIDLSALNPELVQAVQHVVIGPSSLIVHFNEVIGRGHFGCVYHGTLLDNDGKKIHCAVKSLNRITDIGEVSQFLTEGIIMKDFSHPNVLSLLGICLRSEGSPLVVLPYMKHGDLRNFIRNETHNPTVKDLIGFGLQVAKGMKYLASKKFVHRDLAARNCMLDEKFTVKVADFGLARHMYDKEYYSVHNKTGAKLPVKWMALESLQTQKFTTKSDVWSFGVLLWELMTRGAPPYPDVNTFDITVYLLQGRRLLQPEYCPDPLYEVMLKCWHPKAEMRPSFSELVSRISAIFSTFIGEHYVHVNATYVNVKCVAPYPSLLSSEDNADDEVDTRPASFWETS
# [10] = biological target: Death-associated protein kinase 3 (Homo sapiens) (UniProt O43293); assay: Inhibition of recombinant human ZIPK (1 to 290 residues) at 1 uM using KKLNRTLSFAEPG as substrate incubated for 40 mins in presence of [gamma-33P]-ATP by scintillation counting method relative to control
# Sequence of Death-associated protein kinase 3 (Homo sapiens) (O43293 whole entry, looked up, the tested form may be a part): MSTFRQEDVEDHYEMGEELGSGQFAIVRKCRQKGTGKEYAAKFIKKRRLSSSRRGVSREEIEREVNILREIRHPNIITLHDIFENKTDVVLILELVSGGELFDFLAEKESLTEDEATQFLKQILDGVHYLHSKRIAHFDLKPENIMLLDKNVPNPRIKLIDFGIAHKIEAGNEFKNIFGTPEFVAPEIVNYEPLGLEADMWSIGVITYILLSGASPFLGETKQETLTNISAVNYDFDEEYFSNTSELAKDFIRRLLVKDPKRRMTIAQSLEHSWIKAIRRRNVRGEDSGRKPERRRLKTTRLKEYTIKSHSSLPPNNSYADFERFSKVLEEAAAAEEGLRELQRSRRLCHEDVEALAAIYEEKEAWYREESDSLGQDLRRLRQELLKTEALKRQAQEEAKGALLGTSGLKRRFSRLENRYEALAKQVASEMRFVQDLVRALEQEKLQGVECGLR
# [11] = biological target: Protein kinase C zeta type (Homo sapiens) (UniProt Q05513); assay: Inhibition of recombinant human PKCzeta (2 to end residues) at 1 uM using ERMRPRKRQGSVRRRV as substrate incubated for 40 mins in presence of [gamma-33P]-ATP by scintillation counting method relative to control
# Sequence of Protein kinase C zeta type (Homo sapiens) (Q05513 whole entry, the tested form may be a part): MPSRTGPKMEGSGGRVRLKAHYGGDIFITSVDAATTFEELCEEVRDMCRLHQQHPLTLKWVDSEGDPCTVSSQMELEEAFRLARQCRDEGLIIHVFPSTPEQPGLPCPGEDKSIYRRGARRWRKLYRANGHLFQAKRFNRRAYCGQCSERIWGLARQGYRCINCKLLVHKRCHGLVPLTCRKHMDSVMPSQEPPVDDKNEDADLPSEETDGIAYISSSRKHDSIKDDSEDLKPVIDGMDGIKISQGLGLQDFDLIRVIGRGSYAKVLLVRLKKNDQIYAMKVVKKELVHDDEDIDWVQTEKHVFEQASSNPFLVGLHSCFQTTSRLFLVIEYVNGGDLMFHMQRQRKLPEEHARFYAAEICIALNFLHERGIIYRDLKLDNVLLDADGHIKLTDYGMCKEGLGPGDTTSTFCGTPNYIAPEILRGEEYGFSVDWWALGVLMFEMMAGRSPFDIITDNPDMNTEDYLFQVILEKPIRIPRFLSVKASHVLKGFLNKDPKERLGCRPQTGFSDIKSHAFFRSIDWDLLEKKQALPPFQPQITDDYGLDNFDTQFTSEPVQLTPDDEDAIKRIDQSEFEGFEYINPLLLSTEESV
# [12] = biological target: Serine/threonine-protein kinase SIK3 (Homo sapiens) (UniProt Q9Y2K2); assay: Inhibition of recombinant human SIK3 (1 to 307 residues) at 1 uM using KKKVSRSGLYRSPSMPENLNRPR as substrate incubated for 40 mins in presence of [gamma-33P]-ATP by scintillation counting method relative to control
# [13] = biological target: Tyrosine-protein kinase ZAP-70 (Homo sapiens) (UniProt P43403); assay: Inhibition of recombinant human full length ZAP70 at 1 uM using poly(Glu, Tyr) 4:1 as substrate incubated for 40 mins in presence of [gamma-33P]-ATP by scintillation counting method relative to control
# [14] = tested on: PI3-kinase p110-alpha/p85-alpha (Homo sapiens), P27986+P42336 [H1047R]; assay: Inhibition of recombinant human full length PI3K p110alpha/p85alpha H1047R mutant at 1 uM using phosphatidylinositol 4,5-bisphosphate as substrate incubated for 40 mins in presence of [gamma-33P]-ATP by scintillation counting method relative to control; type: protein-complex assay
# HUVEC [15] = assay: Antiproliferative activity against HUVEC cells assessed as reduction in cell viability measured upto 72 hrs by CCK8 assay; type: functional, cell-based; settings: Homo sapiens
# Procedure, shortened: (§2)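 HUVECs, 3×10³ cells/well, kept in 1640 medium with 10% FBS at 37°C and 5% CO₂. Cells were treated at 20 or 40 nM or vehicle, and viability was read by CCK-8 (absorbance 450 nm) at 0, 12, 24, 36, 48, 60 and 72 h. Five replicates per sample.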
# HUVEC [16] = assay: Antiproliferative activity against HUVEC cells assessed as reduction in cell viability at 20 to 40 nM by CCK8 assay; type: functional, cell-based; settings: Homo sapiens, TDE = time-dependent effect; procedure, shortened: as §2
# [17] = Toxicity in BALB/c mouse assessed as effect on blood parameter by measuring MCHC at 40 mg/kg, po administered once two days for 4 times by hematology analyzer; settings: in vivo
SMILES,Activity (MDA-MB-231),inhibition (SiHa),inhibition [1],Activity [2],Cmax [3] [ng/mL],inhibition [4] [%],inhibition [5] [%],inhibition [6] [%],inhibition [7] [%],inhibition [8] [%],inhibition [9] [%],inhibition [10] [%],inhibition [11] [%],inhibition [12] [%],inhibition [13] [%],inhibition [14] [%],inhibition (HUVEC [15]),inhibition (HUVEC [16]),Activity [17]
COc1cc2nccc(Oc3ccc(NC(=O)C4(C(=O)Nc5ccc(F)cc5)CC4)cc3)c2cc1OC [CABOZANTINIB],Active,Active,,,,,,,,,,,,,,,,,
Cc1ccc(NC(=O)C2(C(=O)Nc3ccc(Nc4ncc(F)c(-c5cc(F)c6nc(C)n(C(C)C)c6c5)n4)cc3)CC2)cc1,,,Active,Non-Toxic,1000,46,14,24,23,35,55,12,4,43,11,7,Dose-dependent effect,Tde,Non-Toxic
